The source of these data is ChEMBL document CHEMBL3580567 (J Med Chem, 2015).

Activity calls are given as the source filed them. The rule behind the calls is not given here.

Data set [1] deals with Melatonin receptor type 1A (Homo sapiens, UniProt P48039). Description: Agonist activity at human melatonin receptor-1 transfected in CHO cell membranes after 1 hr by GTPgammaS binding assay relative to melatonin. It is filed as functional. A digest of the protocol:
(§1)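 CHO membranes (20 µg/mL) stably expressing human MT1 or MT2 in 20 mM HEPES pH 7.4, 100 mM NaCl, 3 µM GDP, 3 mM MgCl2, 20 µg/mL saponin. Incubated with 0.2 nM [35S]GTPγS for 1 h at rt, then filtered. Non-specific binding defined with 10 µM GTPγS. Seven concentrations in duplicate; EC50 and Emax fitted.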
A general note: Binding of GTPγS marks nucleotide exchange on a G protein.

Data set [2] has as its target T1, Melatonin receptor type 1B (Homo sapiens, UniProt P49286).
T1 sequence (P49286 whole entry): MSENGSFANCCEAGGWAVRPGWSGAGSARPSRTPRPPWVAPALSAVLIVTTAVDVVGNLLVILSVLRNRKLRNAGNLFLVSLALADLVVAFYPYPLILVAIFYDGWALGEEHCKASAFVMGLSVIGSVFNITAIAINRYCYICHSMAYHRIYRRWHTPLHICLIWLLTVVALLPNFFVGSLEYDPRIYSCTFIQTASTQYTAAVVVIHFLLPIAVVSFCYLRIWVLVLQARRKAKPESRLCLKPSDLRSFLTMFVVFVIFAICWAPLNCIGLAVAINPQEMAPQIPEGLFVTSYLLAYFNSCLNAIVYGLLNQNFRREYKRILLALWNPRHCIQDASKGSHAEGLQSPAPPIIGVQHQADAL
The data set is described as follows: Agonist activity at human melatonin receptor-2 transfected in CHO cell membranes after 1 hr by GTPgammaS binding assay. It is filed as functional.

Data set [3] has as its target T2, Melatonin receptor type 1B (Homo sapiens) (UniProt P49286).
T2 sequence (whole entry): T1 sequence (P49286 whole entry)
Description: Agonist activity at human melatonin receptor-2 transfected in CHO cell membranes after 1 hr by GTPgammaS binding assay relative to melatonin. It is filed as functional. The procedure, abridged: as §1

Data set [4] can be described thus: Induction of primary neuronal stem cell maturation derived from subgranular zone of dentate gyrus of Wistar rat hippocampus assessed as upregulation of MAP-2 expression at 10 uM incubated for 7 days by DAPI staining-based fluorescence microscopic analysis in presence of melatonin receptor antagonist luzindole. It is filed as functional, tissue-based. The note with it: Primary neuron. The procedure, abridged:
(§2)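 Neurospheres came from the SGZ of the dentate gyrus of adult male Wistar rats (8-12 weeks). They were grown in DMEM/F12 with 10 ng/mL EGF, 10 ng/mL FGF and B27. After 3 days, cultures were treated with compounds for 7 days. They were then plated on poly-L-lysine coverslips for 48 h with serum and without growth factors. Cells were immunostained for TuJ1 and MAP-2 with DAPI nuclei. Positive cells were counted by fluorescence microscopy in five NS per condition over three independent experiments. Untreated cultures gave basal values.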

Data set [5] can be described thus: Permeability of the compound at 100 ug/ml after 240 mins by PAMPA. It is filed as physicochemical. The note with it: 4 h. The procedure, abridged: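 For PAMPA-BBB, the filter was coated with porcine brain lipid in dodecane (20 mg/mL). Donor compound was 100 µg/mL in PBS:ethanol 70:30, pH 7.4, and the acceptor held PBS:ethanol 70:30. Plates were incubated 240 min at 25 °C. Acceptor concentration was read by UV-Vis at five wavelengths in four wells, over at least three runs. Eleven quality-control standards were included.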
A general note: In PAMPA a lipid-coated filter parts donor from acceptor wells.

Data set [6] in a line: Induction of primary neuronal stem cell maturation derived from subgranular zone of dentate gyrus of Wistar rat hippocampus assessed as upregulation of MAP-2 expression incubated for 7 days by DAPI staining-based fluorescence microscopic analysis. The note with it: Primary neuron. It is filed as functional. A digest of the protocol: as §2
Data set [7] deals with Glycogen synthase kinase-3 beta (Homo sapiens) (UniProt P49841). The data set is described as follows: Binding affinity to GSK-3beta receptor (unknown origin) at 10 uM.
Sequence of Glycogen synthase kinase-3 beta (Homo sapiens) (P49841 whole entry, looked up): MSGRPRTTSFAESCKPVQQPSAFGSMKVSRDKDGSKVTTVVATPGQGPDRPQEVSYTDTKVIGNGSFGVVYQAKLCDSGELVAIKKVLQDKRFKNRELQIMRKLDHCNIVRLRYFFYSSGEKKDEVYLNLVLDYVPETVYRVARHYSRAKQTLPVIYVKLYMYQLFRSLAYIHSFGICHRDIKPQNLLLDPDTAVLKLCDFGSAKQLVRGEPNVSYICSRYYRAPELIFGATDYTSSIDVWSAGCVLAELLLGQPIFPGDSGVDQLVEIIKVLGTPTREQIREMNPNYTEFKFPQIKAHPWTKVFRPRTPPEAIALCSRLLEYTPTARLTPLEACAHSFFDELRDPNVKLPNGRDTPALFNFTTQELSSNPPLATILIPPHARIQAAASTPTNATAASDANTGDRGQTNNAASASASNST
Data set [8] deals with T3, 5-hydroxytryptamine receptor 2C (Homo sapiens) (UniProt P28335).
T3 sequence (whole entry): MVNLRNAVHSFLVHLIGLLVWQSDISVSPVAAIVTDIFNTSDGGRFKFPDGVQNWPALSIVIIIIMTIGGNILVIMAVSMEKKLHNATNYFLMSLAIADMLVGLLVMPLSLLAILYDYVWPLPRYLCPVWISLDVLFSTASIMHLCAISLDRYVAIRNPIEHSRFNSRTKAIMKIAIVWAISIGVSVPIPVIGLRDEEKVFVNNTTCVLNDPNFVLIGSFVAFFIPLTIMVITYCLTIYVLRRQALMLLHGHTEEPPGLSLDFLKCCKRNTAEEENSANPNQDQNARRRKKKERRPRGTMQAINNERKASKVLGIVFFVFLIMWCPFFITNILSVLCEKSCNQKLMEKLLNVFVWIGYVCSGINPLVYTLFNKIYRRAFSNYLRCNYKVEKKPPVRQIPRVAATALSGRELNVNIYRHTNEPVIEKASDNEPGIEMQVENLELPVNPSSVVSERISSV
The data set is described as follows: Binding affinity to 5HT-2C receptor (unknown origin) at 10 uM.

The target in data set [9] is T1, Melatonin receptor type 1B. The data set is described as follows: Agonist activity at human recombinant melatonin receptor-2 expressed in CHO cells assessed as decrease of cAMP level after 10 mins by HTRF assay. It is filed as functional, cell-based. The procedure, abridged: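 Functional agonist profiling was done by CEREP on cells expressing human recombinant MT receptors. MT1 was read by cellular dielectric spectroscopy and MT2 by homogeneous time-resolved fluorescence. The protocols are those on the company website.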
Background: Changes in cAMP serve as a functional read-out for many G protein-coupled receptors.

The target of data set [10] is T2, Melatonin receptor type 1B (Homo sapiens). Description: Agonist activity at human recombinant melatonin receptor-2 expressed in CHO cells assessed as decrease of cAMP level after 10 mins by HTRF assay relative to melatonin. It is filed as functional, cell-based.

Sequence of Melatonin receptor type 1A (P48039 whole entry): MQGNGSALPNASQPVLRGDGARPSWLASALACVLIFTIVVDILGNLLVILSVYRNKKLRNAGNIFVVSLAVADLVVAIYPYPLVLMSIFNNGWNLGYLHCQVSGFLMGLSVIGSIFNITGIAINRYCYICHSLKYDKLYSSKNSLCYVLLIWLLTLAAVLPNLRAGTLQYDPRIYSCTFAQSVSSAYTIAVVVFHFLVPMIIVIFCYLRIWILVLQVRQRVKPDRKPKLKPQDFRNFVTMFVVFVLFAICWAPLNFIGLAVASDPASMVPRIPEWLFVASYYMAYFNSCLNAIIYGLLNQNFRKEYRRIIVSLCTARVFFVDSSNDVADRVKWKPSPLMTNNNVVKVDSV

As a reminder, the Emax is the greatest response seen or fitted, relative to the assay's reference. Usually EC50 stands for the midpoint of the concentration-response curve. For `COc1ccc2[nH]cc(CCc3nnc(C)o3)c2c1`, the maximal effect (Emax) turned out to be 19% in [1], 32% in data set [3] and 92% in [10]. Moreover, the 50% effective concentration (EC50) was 881 nM in data set [2] and 1600 nM in data set [9]. The outcome in data set [4], in data set [7] and in data set [8] was inactive. Moreover, the permeability result in data set [5] is listed as “permeable”. The Activity entry in [6] is “Dose-dependent effect”.
